What was measured:
Format in all cases: functional
[1] = tested on: Bacteroides thetaiotaomicron; test: Antimicrobial activity against Bacteroides thetaiotaomicron under anaerobic conditions after 44 hrs by CLSI-M11-47 protocol based agar dilution method
Method in brief: (§1)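 Reference agar dilution per CLSI M11-A7 with plates made on test day. Clinical isolates were stored at −70°C in 20% skim milk, subcultured twice, and 48-h cell paste was suspended in brucella broth to 0.5 McFarland. About 10^5 CFU/spot was applied with a Steers replicator. Plates were incubated 44 h at 37°C anaerobically. MIC was the lowest concentration giving complete inhibition or marked growth reduction versus the drug-free control.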

[2] = tested on: Bacteroides caccae; test: Antimicrobial activity against Bacteroides caccae under anaerobic conditions after 44 hrs by CLSI-M11-47 protocol based agar dilution method; method in brief: as §1
[3] = tested on: Bacteroides uniformis; test: Antimicrobial activity against Bacteroides uniformis under anaerobic conditions after 44 hrs by CLSI-M11-47 protocol based agar dilution method; method in brief: as §1
[4] = tested on: Prevotella bivia; test: Antimicrobial activity against Prevotella bivia under anaerobic conditions after 44 hrs by CLSI-M11-47 protocol based agar dilution method
Method in brief: (§2)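 Clinical isolates were stored at −70°C in 20% skim milk and identified phenotypically or by partial 16S rRNA sequencing. Each strain was subcultured twice from frozen stock. Cell paste from 48-h cultures was suspended in brucella broth to a 0.5 McFarland standard. About 10^5 CFU per spot were applied by Steers replicator to agar dilution plates prepared on the day of testing. Plates were incubated 44 h at 37°C in an anaerobic chamber. MIC was taken as the lowest concentration giving complete inhibition or marked reduction of growth versus the drug-free control.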

[5] = tested on: Prevotella nanceiensis; test: Antimicrobial activity against Prevotella nanceiensis under anaerobic conditions after 44 hrs by CLSI-M11-47 protocol based agar dilution method; details: Hoylesella nanceiensis; method in brief: as §2
[6] = tested on: Porphyromonas somerae; test: Antimicrobial activity against Porphyromonas somerae under anaerobic conditions after 44 hrs by CLSI-M11-47 protocol based agar dilution method; method in brief: as §2
[7] = tested on: Fusobacterium mortiferum; test: Antimicrobial activity against Fusobacterium mortiferum under anaerobic conditions after 44 hrs by CLSI-M11-47 protocol based agar dilution method; method in brief: as §1
[8] = tested on: Fusobacterium varium; test: Antimicrobial activity against Fusobacterium varium under anaerobic conditions after 44 hrs by CLSI-M11-47 protocol based agar dilution method; method in brief: as §2
[9] = tested on: Veillonella; test: Antimicrobial activity against Veillonella spp. under anaerobic conditions after 44 hrs by CLSI-M11-47 protocol based agar dilution method; method in brief: as §2
[10] = tested on: Finegoldia magna; test: Antimicrobial activity against Finegoldia magna under anaerobic conditions after 44 hrs by CLSI-M11-47 protocol based agar dilution method; method in brief: as §1
[11] = tested on: Parvimonas micra; test: Antimicrobial activity against Parvimonas micra under anaerobic conditions after 44 hrs by CLSI-M11-47 protocol based agar dilution method; method in brief: as §2
[12] = tested on: Peptoniphilus asaccharolyticus; test: Antimicrobial activity against Peptoniphilus asaccharolyticus under anaerobic conditions after 44 hrs by CLSI-M11-47 protocol based agar dilution method; method in brief: as §2
[13] = tested on: Anaerococcus octavius; test: Antimicrobial activity against Anaerococcus octavius under anaerobic conditions after 44 hrs by CLSI-M11-47 protocol based agar dilution method; method in brief: as §1
[14] = tested on: Anaerococcus vaginalis; test: Antimicrobial activity against Anaerococcus vaginalis under anaerobic conditions after 44 hrs by CLSI-M11-47 protocol based agar dilution method; method in brief: as §1
[15] = tested on: Peptoniphilus lacrimalis; test: Antimicrobial activity against Peptoniphilus lacrimalis under anaerobic conditions after 44 hrs by CLSI-M11-47 protocol based agar dilution method; method in brief: as §2
[16] = tested on: Actinomyces israelii; test: Antimicrobial activity against Actinomyces israelii under anaerobic conditions after 44 hrs by CLSI-M11-47 protocol based agar dilution method; method in brief: as §1
[17] = tested on: Propionibacterium avidum; test: Antimicrobial activity against Propionibacterium avidum under anaerobic conditions after 44 hrs by CLSI-M11-47 protocol based agar dilution method; details: Cutibacterium avidum; method in brief: as §2
[18] = tested on: Eggerthella lenta; test: Antimicrobial activity against Eggerthella lenta under anaerobic conditions after 44 hrs by CLSI-M11-47 protocol based agar dilution method; method in brief: as §1
[19] = tested on: Eubacterium cylindroides; test: Antimicrobial activity against Eubacterium cylindroides under anaerobic conditions after 44 hrs by CLSI-M11-47 protocol based agar dilution method; details: Faecalitalea cylindroides; method in brief: as §1
[20] = tested on: Eubacterium saburreum; test: Antimicrobial activity against Eubacterium saburreum under anaerobic conditions after 44 hrs by CLSI-M11-47 protocol based agar dilution method; details: Lachnoanaerobaculum saburreum; method in brief: as §1
[21] = tested on: Solobacterium moorei; test: Antimicrobial activity against Solobacterium moorei under anaerobic conditions after 44 hrs by CLSI-M11-47 protocol based agar dilution method; method in brief: as §2
[22] = tested on: Lacticaseibacillus casei; test: Antimicrobial activity against Lactobacillus casei under anaerobic conditions after 44 hrs by CLSI-M11-47 protocol based agar dilution method; method in brief: as §2
[23] = tested on: Lacticaseibacillus rhamnosus; test: Antimicrobial activity against Lactobacillus rhamnosus under anaerobic conditions after 44 hrs by CLSI-M11-47 protocol based agar dilution method; method in brief: as §2
[24] = tested on: Thomasclavelia ramosa; test: Antimicrobial activity against Clostridium ramosum under anaerobic conditions after 44 hrs by CLSI-M11-47 protocol based agar dilution method; method in brief: as §1
[25] = tested on: [Clostridium] innocuum; test: Antimicrobial activity against Clostridium […] under anaerobic conditions after 44 hrs by CLSI-M11-47 protocol based agar dilution method; method in brief: as §1
[26] = tested on: Clostridium aldenense; test: Antimicrobial activity against Clostridium aldenense under anaerobic conditions after 44 hrs by CLSI-M11-47 protocol based agar dilution method; details: Enterocloster aldenensis; method in brief: as §1
[27] = tested on: Clostridium bolteae; test: Antimicrobial activity against Clostridium bolteae under anaerobic conditions after 44 hrs by CLSI-M11-47 protocol based agar dilution method; details: Enterocloster bolteae; method in brief: as §1
[28] = tested on: Clostridium citroniae; test: Antimicrobial activity against Clostridium citroniae under anaerobic conditions after 44 hrs by CLSI-M11-47 protocol based agar dilution method; details: Enterocloster citroniae; method in brief: as §1
[29] = tested on: Clostridium hathewayi; test: Antimicrobial activity against Clostridium hathewayi under anaerobic conditions after 44 hrs by CLSI-M11-47 protocol based agar dilution method; details: Hungatella hathewayi; method in brief: as §1
[30] = tested on: Paraclostridium bifermentans; test: Antimicrobial activity against Clostridium bifermentans under anaerobic conditions after 44 hrs by CLSI-M11-47 protocol based agar dilution method; method in brief: as §1
[31] = tested on: Clostridium hylemonae; test: Antimicrobial activity against Clostridium hylemonae under anaerobic conditions after 44 hrs by CLSI-M11-47 protocol based agar dilution method; method in brief: as §1
[32] = tested on: Eubacterium limosum; test: Antimicrobial activity against Eubacterium limosum under anaerobic conditions after 44 hrs by CLSI-M11-47 protocol based agar dilution method; method in brief: as §1

CCC[C@@H]1C[C@@H](C(=O)N[C@@H]([C@H]2O[C@H](SC)[C@H](O)[C@@H](O)[C@H]2O)[C@H](C)Cl)N(C)C1 [CLINDAMYCIN]
128 µg/mL: MIC90 [1] | MIC90 [5] | MIC90 [9] | MIC90 [16] | MIC90 [30] | MIC90 [31]
0.06 µg/mL: MIC50 [7] | MIC50 [16] | MIC50 [19] | MIC50 [20] | MIC50 [21] | MIC50 [32]
4 µg/mL: MIC50 [1] | MIC50 [2] | MIC50 [3] | MIC90 [8] | MIC50 [24]
16 µg/mL: MIC90 [11]
64 µg/mL: MIC90 [13] | MIC90 [14] | MIC90 [15]
0.125 µg/mL: MIC50 [9] | MIC50 [12] | MIC50 [13] | MIC50 [14] | MIC50 [15]
2 µg/mL: MIC50 [8] | MIC50 [10] | MIC90 [18] | MIC90 [19] | MIC90 [20] | MIC90 [21] | MIC90 [22] | MIC90 [23] | MIC90 [26] | MIC90 [27] | MIC90 [28] | MIC90 [29] | MIC50 [30] | MIC50 [31] | MIC90 [32]
0.25 µg/mL: MIC50 [11] | MIC50 [17] | MIC90 [17]
0.5 µg/mL: MIC50 [18] | MIC50 [25] | MIC50 [26] | MIC50 [27] | MIC50 [28] | MIC50 [29]
≤ 0.03 µg/mL: MIC50 [4] | MIC50 [5] | MIC50 [6]
8 µg/mL: MIC90 [24]
1 µg/mL: MIC90 [7] | MIC50 [22] | MIC50 [23]
> 128 µg/mL: MIC90 [2] | MIC90 [3] | MIC90 [4] | MIC90 [6] | MIC90 [10] | MIC90 [12] | MIC90 [25]

Cc1ncc([N+](=O)[O-])n1CCO [METRONIDAZOLE]
8 µg/mL: MIC90 [9]
4 µg/mL: MIC90 [13] | MIC90 [14] | MIC90 [15] | MIC90 [25] | MIC90 [30] | MIC90 [31]
2 µg/mL: MIC90 [2] | MIC90 [3] | MIC90 [4] | MIC90 [5] | MIC50 [9]
> 32 µg/mL: MIC50 [16] | MIC90 [16] | MIC50 [17]
0.5 µg/mL: MIC50 [5] | MIC50 [6] | MIC90 [6] | MIC50 [7] | MIC90 [8] | MIC50 [10] | MIC50 [19] | MIC50 [20] | MIC50 [21] | MIC50 [30] | MIC50 [31] | MIC50 [32]
1 µg/mL: MIC50 [1] | MIC90 [1] | MIC50 [2] | MIC50 [3] | MIC50 [4] | MIC90 [7] | MIC90 [10] | MIC50 [12] | MIC90 [12] | MIC50 [13] | MIC50 [14] | MIC50 [15] | MIC50 [18] | MIC90 [18] | MIC90 [19] | MIC90 [20] | MIC90 [21] | MIC50 [24] | MIC90 [24] | MIC50 [25] | MIC90 [32]
> 31 µg/mL: MIC90 [17]
0.25 µg/mL: MIC50 [8] | MIC50 [11] | MIC90 [11] | MIC90 [26] | MIC90 [27] | MIC90 [28] | MIC90 [29]
0.06 µg/mL: MIC50 [26] | MIC50 [27] | MIC50 [28] | MIC50 [29]
> 64 µg/mL: MIC50 [22] | MIC90 [22] | MIC50 [23] | MIC90 [23]

Source: ChEMBL document CHEMBL1255409, “In vitro activity of ceftaroline against 623 diverse strains of anaerobic bacteria” (2010)
